Source: PubChem (several laboratories)
In the library only some 9.6% were active in any assay of this set; here they are far more common.
PMI act = activators of human phosphomannose isomerase | 0.005% of 190,000 active | activation factor at 20 µM | AID 1214 | purified human PMI, coupled resazurin fluorescence, 20 min; hits give high values; 1 = vehicle control, 0 substrate-free wells | P34949;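 active = activation factor of 2 or more at 20 µM, relative to plate controls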
Target sequence (P34949 whole entry, looked up): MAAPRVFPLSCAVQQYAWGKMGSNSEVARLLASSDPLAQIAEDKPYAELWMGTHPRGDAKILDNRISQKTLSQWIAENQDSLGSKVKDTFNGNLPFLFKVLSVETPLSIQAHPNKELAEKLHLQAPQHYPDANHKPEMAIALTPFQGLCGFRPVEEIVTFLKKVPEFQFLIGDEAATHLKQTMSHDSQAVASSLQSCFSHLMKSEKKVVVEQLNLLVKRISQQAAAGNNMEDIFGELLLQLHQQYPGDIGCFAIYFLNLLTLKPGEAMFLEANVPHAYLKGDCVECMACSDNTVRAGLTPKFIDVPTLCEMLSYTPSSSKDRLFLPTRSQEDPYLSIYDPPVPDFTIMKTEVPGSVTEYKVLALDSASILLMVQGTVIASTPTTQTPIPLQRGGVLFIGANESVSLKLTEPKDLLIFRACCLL
HCT116 bCat-KO = beta-catenin-lacking colon tumor cell growth suppression; viability, % at 10 µM; HCT116 beta-catenin knockout viability, CellTiter-Glo, 60 h; hits give low values; 1.5% of 140,000 active;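 active = viability at or under a set limit, the compound median less 4 SD, cut at about 6% in these data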
HCT116 PTEN-null = PTEN-deleted cell growth suppression | 1.2% of 140,000 active | viability, % at 10 µM | HCT116 PTEN-null viability, CellTiter-Glo, 60 h; hits give low values;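 active = viability at or below a set limit, 4 SD under the median of all tested compounds, cut at about 3.7% in these data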;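 note: PTEN knockout HCT116 line with beta catenin targeted HCT116 as companion control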
L major viab = inhibitors of Leishmania major promastigote growth | Leishmania major promastigotes, resazurin fluorescence viability | inhibition, % at 10 µM | 9% of 200,000 active; in the data active = inhibition above about 50%;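 note: promastigotes grown with compound for 44 hours at 28 °C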
PMI act hi M6P = PMI (human) activation, high substrate. P34949. coupled PMI enzyme assay, resazurin fluorescence, 20 min; hits give high values; 1 = untreated enzyme, 0 = substrate-free blank. activation factor at 20 µM. 0.34% of 190,000 active. AID 1216;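 active = activation factor of 2 or more at 20 µM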
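Material: human phosphomannose isomerase with PGI, G6PDH, diaphorase coupling enzymes; amount: PMI at 15 ng/mL final; also added: Mannose-6-phosphate 1.0 mM (near-saturating) plus 0.22 mM NADP+; incubation: enzyme reaction with compound 20 min at room temperature; signal: resorufin fluorescence (Ex 544/Em 590 nm) from resazurin via diaphorase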
Each line names hits and unclear results; the compound was inactive in the other large screens.

C=CCNS(=O)(=O)c1nc(C)c(Cl)c(C)c1C#N	none
CN(C)CCCNC(=O)COc1ccc(Br)cc1Cl	L major viab 91
COCCNC(=O)CSc1nnc(-c2ccc(C)cc2)c(-c2ccc(C)cc2)n1	L major viab 90 (no result: HCT116 bCat-KO, HCT116 PTEN-null)
COc1ccc(NC(=O)CC(C)C)c(OC)c1	none
COc1ccc(Cl)cc1NC(=S)Nc1ccccc1C	none (no result: HCT116 bCat-KO, HCT116 PTEN-null)
COC(=O)c1cc(S(=O)(=O)n2nc(C)c(Br)c2C)c(Cl)cc1Cl	L major viab 89
Cc1cc2c(cc(C(=O)NCCCN3CCOCC3)n2Cc2ccc(Cl)cc2)o1	L major viab 98.6
CCOC(=O)N/N=C(/C)c1ccc([N+](=O)[O-])o1	L major viab 96
Cc1cc(C)c2c(N)c(C(=O)c3ccc(Cl)cc3Cl)sc2n1	L major viab 100.1
CC(C)(C)C(=O)Cn1nc(Cl)nc1Cl	none (no result: HCT116 bCat-KO, HCT116 PTEN-null)
CCc1cccc2c(C(=S)N3CCCC3)c[nH]c12	none (no result: PMI act, HCT116 bCat-KO, HCT116 PTEN-null, PMI act hi M6P)
Clc1cccc(OCCN2CCOCC2)c1	none
N#C/C(=C\c1cccc([N+](=O)[O-])c1)C(=O)NCc1ccc(Cl)cc1	L major viab 50.6 (no result: HCT116 bCat-KO, HCT116 PTEN-null)
COc1cc(OC)c(-c2nnc(-c3ccc(OC)c(OC)c3OC)o2)cc1OC	L major viab 56
O=[N+]([O-])c1ccc(Cl)cc1NCCCN1CCOCC1	L major viab 59.2
c1ccc(Cc2noc(CN3CCCN(C4Cc5ccccc5C4)CC3)n2)cc1	L major viab 92 (no result: HCT116 bCat-KO, HCT116 PTEN-null)
Cc1cc(C)nc(NC(=NCCc2c[nH]c3ccccc23)NC(=O)Nc2ccc(Cl)cc2)n1	L major viab 73
CCCCc1ccc(NC(=S)Nc2ccc(Nc3ccc(OC)cc3)cc2)cc1	L major viab 59.8
CNC(=O)C1CC(=O)N(CCc2ccc(OC)c(OC)c2)C(=Nc2ccc(F)cc2)S1 (stereo unspecified)	none (no result: HCT116 bCat-KO, HCT116 PTEN-null)
Cc1cc(C)c(OCCCON2C(=O)CCC2=O)c(Br)c1	none (no result: HCT116 bCat-KO, HCT116 PTEN-null)
CCOc1ccc(CC(=O)C2=C(N3CCOCC3)CC(C)(C)CC2=O)cc1OCC	none (no result: HCT116 bCat-KO, HCT116 PTEN-null)
Clc1ccc(C2CC(c3cccs3)n3ncnc3N2)c(Cl)c1 (stereo unspecified)	none (no result: HCT116 bCat-KO, HCT116 PTEN-null)
COc1ccc(NC(C)C(=O)Nc2cc(C(F)(F)F)ccc2N2CCOCC2)c(OC)c1 (stereo unspecified)	L major viab 72
CCc1ccc(C(=O)CSc2nc3ccccc3c(=O)[nH]2)cc1	L major viab 98
CC(C)CCN(C(=O)Cc1ccc(Cl)c(Cl)c1)c1c(N)n(Cc2ccccc2)c(=O)[nH]c1=O	none (no result: HCT116 bCat-KO, HCT116 PTEN-null)
CC1Cc2ccccc2N1C(=O)CO/N=C/c1ccc(OC(F)F)cc1 (stereo unspecified)	none
O=[N+]([O-])c1cccc(/C=C/c2nc(C=Nc3ccc4ccccc4c3)c(O)o2)c1	HCT116 PTEN-null 2.7
O=C(Nc1nc(-c2ccccn2)cs1)c1ccc(Br)s1	L major viab 100
COc1ccc2c(C)cc(N3CCCCCC3)nc2c1	L major viab 61 (no result: HCT116 bCat-KO, HCT116 PTEN-null)
O=C(c1ccco1)N(CC1CCCO1)c1nc(-c2ccccc2)cs1 (stereo unspecified)	none
CCN(CC)S(=O)(=O)c1cccc(C(=O)Nc2cc(C)nn2-c2ccccc2)c1	none
CCc1nc(Nc2ccncc2)c2oc3ccccc3c2n1	HCT116 bCat-KO 2.0, HCT116 PTEN-null 1.7, L major viab 100
NCCCCCc1nnc(SCc2ccc(Cl)c(Cl)c2)o1	L major viab 100.4
O=C(COC(=O)CCCSc1nc2ccccc2[nH]1)NC(=O)NC1CCCC1	none
C(=C\c1nc(N2CCCC2)c2ccccc2n1)/c1ccccc1	HCT116 bCat-KO 1.8, HCT116 PTEN-null 2.2, L major viab 71
Cn1c(=O)c2sccc2n2c(CCCC(=O)NCc3ccc4c(c3)OCO4)nnc12	none
O=c1c(Cl)c(NCc2ccccc2Cl)cnn1C12CC3CC(CC(C3)C1)C2	L major viab 84
O=C1NC2(CCCCC2)NN1c1ccccc1	none
O=C(c1cccs1)N1N=C(c2ccccc2)CC1c1ccc(O)cc1 (stereo unspecified)	none
O=C1/C(=N/n2cnnc2)c2ccccc2N1Cc1ccccc1	L major viab 85
Cc1ccc(NN2C(=O)C=C(c3ccccc3)C2=O)cc1	none (no result: HCT116 bCat-KO, HCT116 PTEN-null)
CCCCN(C)C1CCN(C(=S)Nc2cccc(SC)c2)CC1	L major viab 90.0 (no result: HCT116 bCat-KO, HCT116 PTEN-null)
CCOC(=O)C1CCN(CCC(=O)Nc2ccccc2)CC1	L major viab 79
COc1ccc(-c2oc3ncnc(NCCCN4CCOCC4)c3c2-c2ccc(OC)cc2)cc1	L major viab 75
COC(=O)c1ccccc1NC1=C/C(=N\S(=O)(=O)c2cccs2)c2ccccc2C1=O	HCT116 bCat-KO 1.8, HCT116 PTEN-null 1.7, L major viab 100
CCc1cc[n+](C2=C([O-])c3ccccc3C(=O)/C2=N\S(=O)(=O)c2cccs2)cc1	HCT116 bCat-KO 2.8, HCT116 PTEN-null 3.2, L major viab 99
Cc1ccc(NC(=S)N/N=C/c2ccc([N+](=O)[O-])s2)cc1	HCT116 bCat-KO 1.6, HCT116 PTEN-null 1.8, L major viab 89
CCOC(=O)C1CCN(CCC(=O)Nc2ccc(Cl)cc2)CC1	L major viab 91
Cc1ccc(NC(=O)CSc2nc(N)c3c4c(sc3n2)CSC(C)(C)C4)cc1	L major viab 88
CC(=O)N(c1ccc(C)cc1)S(=O)(=O)c1ccc(Cl)cc1	none (no result: HCT116 bCat-KO, HCT116 PTEN-null)
Cc1nn(-c2ccccc2)c2c1C1(C(=O)N(C)c3ccccc31)C(C#N)=C(N)O2 (stereo unspecified)	none
CCN1CCN(C(CNS(=O)(=O)c2ccc(OC)cc2)c2cccnc2)CC1 (stereo unspecified)	none
O=C(Nc1ccc(F)cc1F)N1CCC(c2nc3ccccc3o2)CC1	none (no result: HCT116 bCat-KO, HCT116 PTEN-null)
COC(=O)c1cccnc1-n1c(=O)c2cccnc2n(Cc2cccc(OC)c2)c1=O	none
Cn1c(N2CCC(C(N)=O)CC2)nc2c1c(=O)n(Cc1cccc(Br)c1)c(=O)n2C	none
CC(=O)NCC(=O)OCc1ccc([N+](=O)[O-])cc1	none
Cc1cc(C(=O)COC(=O)CC2Sc3ccccc3NC2=O)c(C)n1-c1ccc2c(c1)OCO2 (stereo unspecified)	L major viab 54.9
Cc1cc(C)c(-c2c(O)c3cnn(-c4ccccc4)c3[nH]c2=O)c(C)c1	none
CN(C)c1ccc(C2CC(c3ccccc3)=Nc3nc(-c4ccccc4)cn32)cc1 (stereo unspecified)	L major viab 90.9
CCN(CC(=O)NC1CCS(=O)(=O)C1)S(=O)(=O)c1ccc2ccccc2c1 (stereo unspecified)	none
CCOC(=O)C1(Cc2ccccc2)CCN(Cc2cccc3nccnc23)CC1	none (no result: HCT116 bCat-KO, HCT116 PTEN-null)
CC(C)NC(=O)c1cc(-c2ccco2)nn1-c1ccc(Cl)cc1	L major viab 50
O=C(NCc1cccnc1)C(=O)N/N=C/c1ccccc1[N+](=O)[O-]	none (no result: HCT116 bCat-KO, HCT116 PTEN-null)
O=C(Cn1c(=O)n(-c2ccc(F)cc2)c(=O)c2sccc21)c1ccccc1	none
Cc1cccc(NC(=O)c2ccc([N+](=O)[O-])s2)c1C	HCT116 bCat-KO 2.9, HCT116 PTEN-null 2.2, L major viab 100
COc1cc(CNCCC2CCOC(C)(C)C2)ccc1O (stereo unspecified)	L major viab 57.3
O=C(c1ccc(Cn2c(=O)[nH]c3ccccc3c2=O)cc1)N1CCN(c2ccc(Cl)cc2)CC1	L major viab 96
